Test results reported in ChEMBL document CHEMBL1629475, “Synthesis of new chalcone derivatives containing a rhodanine-3-acetic acid moiety with potential anti-bacterial activity” (2010).
Converted amounts (≈) assume the structure as drawn. The source made the active and inactive calls. The rule behind the calls is not given here.

Tested on: Streptococcus mutans
Assay: Antibacterial activity against Streptococcus mutans KCTC 3289 at 64 ug/ml
Format: functional, organism-based
Conditions: not given

SMILES	Activity
O=C(O)CN1C(=O)CSC1=S [RHODANINE-3-ACETIC ACID]	inactive
O=C(O)CN1C(=O)/C(=C\c2ccc(/C=C/C(=O)c3ccccc3F)cc2)SC1=S	inactive
O=C(O)CN1C(=O)/C(=C\c2ccc(/C=C/C(=O)c3ccccc3Br)cc2)SC1=S	inactive

Tested on: Streptococcus mutans
Assay: Antibacterial activity against Streptococcus mutans KCTC 3289 after 20 hrs by twofold serial dilution technique
Format: functional
Conditions: KCTC 3289, 20 h
Method in brief: (§1)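 Inoculum was 10⁵ CFU/mL, and MIC was read after incubation at 37 °C for 20 h. Oxacillin and norfloxacin were the positive controls.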

SMILES	MIC
O=Cc1ccc(/C=C/C(=O)c2ccc(Cl)cc2Cl)cc1	> 64 µg/mL
O=C(O)CN1C(=O)/C(=C\c2ccc(/C=C/C(=O)c3cccc(Cl)c3)cc2)SC1=S	64 µg/mL (≈ 144 µM)
O=C(O)CN1C(=O)CSC1=S [RHODANINE-3-ACETIC ACID]	> 64 µg/mL
O=C(O)CN1C(=O)/C(=C\c2ccc(/C=C/C(=O)c3ccccc3F)cc2)SC1=S	> 64 µg/mL
O=C(O)CN1C(=O)/C(=C\c2ccc(/C=C/C(=O)c3ccccc3Br)cc2)SC1=S	> 64 µg/mL

Tested on: Escherichia coli
Assay: Antibacterial activity against Escherichia coli 1356 after 20 hrs by twofold serial dilution technique
Format: functional
Conditions: Escherichia coli, 1356, 20 h
Method in brief: (§2)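 Inoculum was 10⁵ CFU/mL. MIC was read after 20 h at 37 °C. The MRSA and QRSA strains were multidrug-resistant clinical isolates. Oxacillin and norfloxacin served as positive controls.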

SMILES	MIC
O=Cc1ccc(/C=C/C(=O)c2ccc(Cl)cc2Cl)cc1	> 64 µg/mL
O=C(O)CN1C(=O)/C(=C\c2ccc(/C=C/C(=O)c3cccc(Cl)c3)cc2)SC1=S	> 64 µg/mL
O=C(O)CN1C(=O)CSC1=S [RHODANINE-3-ACETIC ACID]	> 64 µg/mL
O=C(O)CN1C(=O)/C(=C\c2ccc(/C=C/C(=O)c3ccccc3F)cc2)SC1=S	> 64 µg/mL
O=C(O)CN1C(=O)/C(=C\c2ccc(/C=C/C(=O)c3ccccc3Br)cc2)SC1=S	> 64 µg/mL

Tested on: Escherichia coli
Assay: Antibacterial activity against Escherichia coli 1924 at 64 ug/ml
Format: functional, organism-based
Conditions: not given

SMILES	Activity
O=Cc1ccc(/C=C/C(=O)c2ccc(Cl)cc2Cl)cc1	inactive
O=C(O)CN1C(=O)/C(=C\c2ccc(/C=C/C(=O)c3cccc(Cl)c3)cc2)SC1=S	inactive
O=C(O)CN1C(=O)CSC1=S [RHODANINE-3-ACETIC ACID]	inactive
O=C(O)CN1C(=O)/C(=C\c2ccc(/C=C/C(=O)c3ccccc3F)cc2)SC1=S	inactive
O=C(O)CN1C(=O)/C(=C\c2ccc(/C=C/C(=O)c3ccccc3Br)cc2)SC1=S	inactive

Tested on: Staphylococcus aureus
Assay: Antibacterial activity against Staphylococcus aureus RN 4220 at 64 ug/ml
Format: functional, organism-based
Conditions: not given

SMILES	Activity
O=C(O)CN1C(=O)CSC1=S [RHODANINE-3-ACETIC ACID]	inactive
O=C(O)CN1C(=O)/C(=C\c2ccc(/C=C/C(=O)c3ccccc3F)cc2)SC1=S	inactive
O=C(O)CN1C(=O)/C(=C\c2ccc(/C=C/C(=O)c3ccccc3Br)cc2)SC1=S	inactive

Tested on: Staphylococcus aureus
Assay: Antibacterial activity against Staphylococcus aureus KCTC 503 at 64 ug/ml
Format: functional, organism-based
Conditions: not given

SMILES	Activity
O=C(O)CN1C(=O)CSC1=S [RHODANINE-3-ACETIC ACID]	inactive
O=C(O)CN1C(=O)/C(=C\c2ccc(/C=C/C(=O)c3ccccc3F)cc2)SC1=S	inactive
O=C(O)CN1C(=O)/C(=C\c2ccc(/C=C/C(=O)c3ccccc3Br)cc2)SC1=S	inactive

Tested on: Staphylococcus aureus
Assay: Antibacterial activity against Staphylococcus aureus RN 4220 after 20 hrs by twofold serial dilution technique
Format: functional
Conditions: RN 4220, 20 h
Method in brief: as §2

SMILES	MIC
O=Cc1ccc(/C=C/C(=O)c2ccc(Cl)cc2Cl)cc1	64 µg/mL (≈ 210 µM)
O=C(O)CN1C(=O)/C(=C\c2ccc(/C=C/C(=O)c3cccc(Cl)c3)cc2)SC1=S	64 µg/mL (≈ 144 µM)
O=C(O)CN1C(=O)CSC1=S [RHODANINE-3-ACETIC ACID]	> 64 µg/mL
O=C(O)CN1C(=O)/C(=C\c2ccc(/C=C/C(=O)c3ccccc3F)cc2)SC1=S	> 64 µg/mL
O=C(O)CN1C(=O)/C(=C\c2ccc(/C=C/C(=O)c3ccccc3Br)cc2)SC1=S	> 64 µg/mL

Tested on: Staphylococcus aureus
Assay: Antibacterial activity against Staphylococcus aureus KCTC 209 after 20 hrs by twofold serial dilution technique
Format: functional
Conditions: KCTC 209, 20 h
Method in brief: as §2

SMILES	MIC
O=Cc1ccc(/C=C/C(=O)c2ccc(Cl)cc2Cl)cc1	64 µg/mL (≈ 210 µM)
O=C(O)CN1C(=O)/C(=C\c2ccc(/C=C/C(=O)c3cccc(Cl)c3)cc2)SC1=S	64 µg/mL (≈ 144 µM)
O=C(O)CN1C(=O)CSC1=S [RHODANINE-3-ACETIC ACID]	> 64 µg/mL
O=C(O)CN1C(=O)/C(=C\c2ccc(/C=C/C(=O)c3ccccc3F)cc2)SC1=S	> 64 µg/mL
O=C(O)CN1C(=O)/C(=C\c2ccc(/C=C/C(=O)c3ccccc3Br)cc2)SC1=S	> 64 µg/mL

Tested on: Streptococcus mutans
Assay: Antibacterial activity against Streptococcus mutans KCTC 3065 after 20 hrs by twofold serial dilution technique
Format: functional
Conditions: KCTC 3065, 20 h
Method in brief: as §1

SMILES	MIC
O=Cc1ccc(/C=C/C(=O)c2ccc(Cl)cc2Cl)cc1	> 64 µg/mL
O=C(O)CN1C(=O)/C(=C\c2ccc(/C=C/C(=O)c3cccc(Cl)c3)cc2)SC1=S	64 µg/mL (≈ 144 µM)
O=C(O)CN1C(=O)CSC1=S [RHODANINE-3-ACETIC ACID]	> 64 µg/mL
O=C(O)CN1C(=O)/C(=C\c2ccc(/C=C/C(=O)c3ccccc3F)cc2)SC1=S	> 64 µg/mL
O=C(O)CN1C(=O)/C(=C\c2ccc(/C=C/C(=O)c3ccccc3Br)cc2)SC1=S	> 64 µg/mL

Tested on: Escherichia coli
Assay: Antibacterial activity against Escherichia coli 1924 after 20 hrs by twofold serial dilution technique
Format: functional
Conditions: Escherichia coli, 1924, 20 h
Method in brief: as §2

SMILES	MIC
O=Cc1ccc(/C=C/C(=O)c2ccc(Cl)cc2Cl)cc1	> 64 µg/mL
O=C(O)CN1C(=O)/C(=C\c2ccc(/C=C/C(=O)c3cccc(Cl)c3)cc2)SC1=S	> 64 µg/mL
O=C(O)CN1C(=O)CSC1=S [RHODANINE-3-ACETIC ACID]	> 64 µg/mL
O=C(O)CN1C(=O)/C(=C\c2ccc(/C=C/C(=O)c3ccccc3F)cc2)SC1=S	> 64 µg/mL
O=C(O)CN1C(=O)/C(=C\c2ccc(/C=C/C(=O)c3ccccc3Br)cc2)SC1=S	> 64 µg/mL

Tested on: Escherichia coli
Assay: Antibacterial activity against Escherichia coli 1356 at 64 ug/ml
Format: functional, organism-based
Conditions: not given

SMILES	Activity
O=Cc1ccc(/C=C/C(=O)c2ccc(Cl)cc2Cl)cc1	inactive
O=C(O)CN1C(=O)/C(=C\c2ccc(/C=C/C(=O)c3cccc(Cl)c3)cc2)SC1=S	inactive
O=C(O)CN1C(=O)CSC1=S [RHODANINE-3-ACETIC ACID]	inactive
O=C(O)CN1C(=O)/C(=C\c2ccc(/C=C/C(=O)c3ccccc3F)cc2)SC1=S	inactive
O=C(O)CN1C(=O)/C(=C\c2ccc(/C=C/C(=O)c3ccccc3Br)cc2)SC1=S	inactive

Tested on: Streptococcus mutans
Assay: Antibacterial activity against Streptococcus mutans KCTC 3065 at 64 ug/ml
Format: functional, organism-based
Conditions: not given

SMILES	Activity
O=C(O)CN1C(=O)CSC1=S [RHODANINE-3-ACETIC ACID]	inactive
O=C(O)CN1C(=O)/C(=C\c2ccc(/C=C/C(=O)c3ccccc3F)cc2)SC1=S	inactive
O=C(O)CN1C(=O)/C(=C\c2ccc(/C=C/C(=O)c3ccccc3Br)cc2)SC1=S	inactive

Tested on: Staphylococcus aureus
Assay: Antibacterial activity against Staphylococcus aureus KCTC 503 after 20 hrs by twofold serial dilution technique
Format: functional
Conditions: KCTC 503, 20 h
Method in brief: as §2

SMILES	MIC
O=Cc1ccc(/C=C/C(=O)c2ccc(Cl)cc2Cl)cc1	64 µg/mL (≈ 210 µM)
O=C(O)CN1C(=O)/C(=C\c2ccc(/C=C/C(=O)c3cccc(Cl)c3)cc2)SC1=S	64 µg/mL (≈ 144 µM)
O=C(O)CN1C(=O)CSC1=S [RHODANINE-3-ACETIC ACID]	> 64 µg/mL
O=C(O)CN1C(=O)/C(=C\c2ccc(/C=C/C(=O)c3ccccc3F)cc2)SC1=S	> 64 µg/mL
O=C(O)CN1C(=O)/C(=C\c2ccc(/C=C/C(=O)c3ccccc3Br)cc2)SC1=S	> 64 µg/mL

Tested on: Staphylococcus aureus
Assay: Antibacterial activity against Staphylococcus aureus KCTC 209 at 64 ug/ml
Format: functional, organism-based
Conditions: not given

SMILES	Activity
O=C(O)CN1C(=O)CSC1=S [RHODANINE-3-ACETIC ACID]	inactive
O=C(O)CN1C(=O)/C(=C\c2ccc(/C=C/C(=O)c3ccccc3F)cc2)SC1=S	inactive
O=C(O)CN1C(=O)/C(=C\c2ccc(/C=C/C(=O)c3ccccc3Br)cc2)SC1=S	inactive
